These results are taken from ChEMBL document CHEMBL4257555, “Small molecule cores demonstrate non-competitive inhibition of lactate dehydrogenase” (Medchemcomm, 2018).

Data set [1] addresses L-lactate dehydrogenase B chain (Sus scrofa) (UniProt P00336). The data set can be described thus: Inhibition of porcine heart LDH assessed as enzymatic hydride transfer lifetime using pyruvate as substrate and NADH as cofactor measured after 2 hrs by stopped flow spectrometric analysis (reference value: 3.73 +/- 0.0901 ms).
The target is the same in data set [2]. The data set can be described thus: Inhibition of oxamate binding to porcine heart LDH assessed as emission maximum at 1000 uM using pyruvate as substrate and NADH as cofactor measured after 2 hrs by fluorescence spectra analysis (reference value: 452.9 +/- 0.3 nanometer).
Data set [3] has the same target. In words: Binding affinity to porcine heart LDH at 2.14 mM measured every 2 mins for 10 mins by dynamic light scattering analysis. In a few lines:
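DLS on filtered samples of 80 μN phLDH, 4 μM NADH and 2.14 mM inhibitor in 100 mM sodium phosphate pH 7.2 at room temperature. Autocorrelation functions and particle size distributions collected every 2 min for 10 min.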

The target is the same in data set [4]. The data set can be described thus: Inhibition of oxamate binding to porcine heart LDH assessed as relative fluorescence intensity at 1000 uM using pyruvate as substrate and NADH as cofactor measured after 2 hrs by fluorescence spectra analysis (reference value: 0.775 +/- 0.013 a.u.).
The target is the same in data set [5]. In words: Inhibition of oxamate binding to porcine heart LDH assessed as relative fluorescence intensity at 35 uM using pyruvate as substrate and NADH as cofactor measured after 2 hrs by fluorescence spectra analysis (reference value: 0.775 +/- 0.013 a.u.).
Data set [6] has the same target. In words: Inhibition of oxamate binding to porcine heart LDH assessed as emission maximum at 35 uM using pyruvate as substrate and NADH as cofactor measured after 2 hrs by fluorescence spectra analysis (reference value: 452.9 +/- 0.3 nanometer).
The target is the same in data set [7]. In words: Inhibition of oxamate binding to porcine heart LDH assessed as emission maximum at 6 uM using pyruvate as substrate and NADH as cofactor measured after 2 hrs by fluorescence spectra analysis (reference value: 452.9 +/- 0.36 nanometer).
The target is the same in data set [8]. In words: Inhibition of oxamate binding to porcine heart LDH assessed as relative fluorescence intensity at 961 uM using pyruvate as substrate and NADH as cofactor measured after 2 hrs by fluorescence spectra analysis (reference value: 0.775 +/- 0.013 a.u.).
For data set [9] the target is unchanged. In words: Inhibition of oxamate binding to porcine heart LDH assessed as relative fluorescence intensity at 6 uM using pyruvate as substrate and NADH as cofactor measured after 2 hrs by fluorescence spectra analysis (reference value: 0.775 +/- 0.013 a.u.).
For data set [10] the target is unchanged. The data set can be described thus: Inhibition of oxamate binding to porcine heart LDH assessed as emission maximum at 961 uM using pyruvate as substrate and NADH as cofactor measured after 2 hrs by fluorescence spectra analysis (reference value: 452.9 +/- 0.3 nanometer).
The target is the same in data set [11]. In words: Activation of porcine heart LDH at 1 mM using pyruvate as substrate and NADH as cofactor measured after 2 hrs by stopped-flow spectrometric method relative to control. The method, boiled down:
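Pig heart LDH buffer-exchanged into 100 mM sodium phosphate pH 7.2, then preincubated 2 h at 4 °C with inhibitor. Final: 5 nN enzyme, 100 μM NADH, 300 μM sodium pyruvate, 37 °C. Stopped-flow mixing of enzyme:NADH:inhibitor with pyruvate, NADH loss read at 340 nm. Initial rates are linear fits averaged over five shots and expressed relative to uninhibited enzyme.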

Data set [12] relates to CC(=O)Nc1cccc(O)c1. The data set can be described thus: Non-competitive inhibition of porcine heart LDH assessed as apparent Km for cofactor at 300 uM using pyruvate as substrate and NADH as cofactor measured after 2 hrs by Michaelis-Menten plot analysis (reference value: 8 +/- 2 uM). The note with it: Sus scrofa.
The test system of data set [13] is CC(=O)Nc1cccc(O)c1. In words: Mixed inhibition of porcine heart LDH assessed as substrate Kcat at 100 uM using pyruvate as substrate and NADH as cofactor measured after 2 hrs by Michaelis-Menten plot analysis (reference value: 232 +/- 13 /sec). The note with it: Sus scrofa.
Data set [14] deals with CC(=O)Nc1cccc(O)c1. The data set can be described thus: (§1) Mixed inhibition of porcine heart LDH assessed as apparent Km for substrate at 10 uM using pyruvate as substrate and NADH as cofactor measured after 2 hrs by Michaelis-Menten plot analysis (reference value: 73 +/- 10 uM). The note with it: Sus scrofa.
Data set [15] relates to NC(=O)c1cc(O)cc(O)c1. Described as §1. The note with it: Sus scrofa.
Data set [16] deals with CC(=O)Nc1cccc(O)c1. In words: (§2) Mixed inhibition of porcine heart LDH assessed as apparent Km for substrate at 100 uM using pyruvate as substrate and NADH as cofactor measured after 2 hrs by Michaelis-Menten plot analysis (reference value: 73 +/- 10 uM). The note with it: Sus scrofa.
Data set [17] relates to NC(=O)c1cc(O)cc(O)c1. Described as §2. The note with it: Sus scrofa.
Data set [18] relates to NC(=O)c1cc(O)cc(O)c1. In words: Mixed inhibition of porcine heart LDH assessed as substrate Kcat at 25 uM using pyruvate as substrate and NADH as cofactor measured after 2 hrs by Michaelis-Menten plot analysis (reference value: 319 +/- 8 /sec). The note with it: Sus scrofa.
The subject of data set [19] is CC(=O)Nc1cccc(O)c1. In words: Mixed inhibition of porcine heart LDH assessed as substrate Kcat at 50 uM using pyruvate as substrate and NADH as cofactor measured after 2 hrs by Michaelis-Menten plot analysis (reference value: 232 +/- 13 /sec). The note with it: Sus scrofa.
Data set [20] deals with CC(=O)Nc1cccc(O)c1. The data set can be described thus: (§3) Mixed inhibition of porcine heart LDH assessed as apparent Km for substrate at 300 uM using pyruvate as substrate and NADH as cofactor measured after 2 hrs by Michaelis-Menten plot analysis (reference value: 73 +/- 10 uM). The following applies: Sus scrofa.
The test system of data set [21] is NC(=O)c1cc(O)cc(O)c1. The data set is described as §3. The note with it: Sus scrofa.
The subject of data set [22] is NC(=O)c1cc(O)cc(O)c1. The data set can be described thus: Mixed inhibition of porcine heart LDH assessed as substrate Kcat at 100 uM using pyruvate as substrate and NADH as cofactor measured after 2 hrs by Michaelis-Menten plot analysis (reference value: 319 +/- 8 /sec). The note with it: Sus scrofa.
For data set [23], the system named is NC(=O)c1cc(O)cc(O)c1. In words: Mixed inhibition of porcine heart LDH assessed as substrate Kcat at 50 uM using pyruvate as substrate and NADH as cofactor measured after 2 hrs by Michaelis-Menten plot analysis (reference value: 319 +/- 8 /sec). The following applies: Sus scrofa.
The subject of data set [24] is NC(=O)c1cc(O)cc(O)c1. In words: Mixed inhibition of porcine heart LDH assessed as substrate Kcat at 300 uM using pyruvate as substrate and NADH as cofactor measured after 2 hrs by Michaelis-Menten plot analysis (reference value: 319 +/- 8 /sec). The following applies: Sus scrofa.
Data set [25] deals with CC(=O)Nc1cccc(O)c1. The data set can be described thus: Non-competitive inhibition of porcine heart LDH assessed as Kcat for cofactor at 50 uM using pyruvate as substrate and NADH as cofactor measured after 2 hrs by Michaelis-Menten plot analysis (reference value: 221 +/- 10 /sec). The note with it: Sus scrofa.
Data set [26] has as its system NC(=O)c1cc(O)cc(O)c1. The data set can be described thus: Mixed inhibition of porcine heart LDH assessed as substrate Kcat at 10 uM using pyruvate as substrate and NADH as cofactor measured after 2 hrs by Michaelis-Menten plot analysis (reference value: 319 +/- 8 /sec). The note with it: Sus scrofa.
The subject of data set [27] is CC(=O)Nc1cccc(O)c1. In words: Non-competitive inhibition of porcine heart LDH assessed as Kcat for cofactor at 300 uM using pyruvate as substrate and NADH as cofactor measured after 2 hrs by Michaelis-Menten plot analysis (reference value: 221 +/- 10 /sec). The note with it: Sus scrofa.
Data set [28] concerns CC(=O)Nc1cccc(O)c1. In words: (§4) Mixed inhibition of porcine heart LDH assessed as apparent Km for substrate at 50 uM using pyruvate as substrate and NADH as cofactor measured after 2 hrs by Michaelis-Menten plot analysis (reference value: 73 +/- 10 uM). The following applies: Sus scrofa.
The subject of data set [29] is NC(=O)c1cc(O)cc(O)c1. The description is as §4. The following applies: Sus scrofa.
The test system of data set [30] is CC(=O)Nc1cccc(O)c1. The data set can be described thus: Non-competitive inhibition of porcine heart LDH assessed as apparent Km for cofactor at 50 uM using pyruvate as substrate and NADH as cofactor measured after 2 hrs by Michaelis-Menten plot analysis (reference value: 8 +/- 2 uM). The following applies: Sus scrofa.
Data set [31] relates to CC(=O)Nc1cccc(O)c1. The data set can be described thus: Mixed inhibition of porcine heart LDH assessed as substrate Kcat at 25 uM using pyruvate as substrate and NADH as cofactor measured after 2 hrs by Michaelis-Menten plot analysis (reference value: 232 +/- 13 /sec). The following applies: Sus scrofa.
Data set [32] concerns CC(=O)Nc1cccc(O)c1. The data set can be described thus: Mixed inhibition of porcine heart LDH assessed as substrate Kcat at 300 uM using pyruvate as substrate and NADH as cofactor measured after 2 hrs by Michaelis-Menten plot analysis (reference value: 232 +/- 13 /sec). The note with it: Sus scrofa.
The subject of data set [33] is CC(=O)Nc1cccc(O)c1. The data set can be described thus: (§5) Mixed inhibition of porcine heart LDH assessed as apparent Km for substrate at 25 uM using pyruvate as substrate and NADH as cofactor measured after 2 hrs by Michaelis-Menten plot analysis (reference value: 73 +/- 10 uM). The following applies: Sus scrofa.
The subject of data set [34] is NC(=O)c1cc(O)cc(O)c1. The data set is described as §5. The note with it: Sus scrofa.
The test system of data set [35] is CC(=O)Nc1cccc(O)c1. In words: Mixed inhibition of porcine heart LDH assessed as substrate Kcat at 10 uM using pyruvate as substrate and NADH as cofactor measured after 2 hrs by Michaelis-Menten plot analysis (reference value: 232 +/- 13 /sec). The note with it: Sus scrofa.

Activity calls are given as the source filed them. No cut-off for these calls is given here.

L-lactate dehydrogenase B chain (Sus scrofa), P00336, sequence (P00336 whole entry): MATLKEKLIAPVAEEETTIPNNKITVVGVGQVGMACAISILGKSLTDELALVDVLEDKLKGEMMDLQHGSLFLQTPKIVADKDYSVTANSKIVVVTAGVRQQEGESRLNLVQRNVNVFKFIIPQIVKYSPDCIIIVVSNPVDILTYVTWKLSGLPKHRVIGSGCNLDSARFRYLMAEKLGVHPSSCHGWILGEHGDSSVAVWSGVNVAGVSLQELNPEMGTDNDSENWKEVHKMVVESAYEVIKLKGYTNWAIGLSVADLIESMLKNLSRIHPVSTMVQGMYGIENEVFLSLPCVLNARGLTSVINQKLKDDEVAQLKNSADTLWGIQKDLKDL
L-lactate dehydrogenase B chain (Sus scrofa), sequence (P00336 whole entry): as above

For `CC(=O)Nc1cccc(O)c1`, the TIME in [1] is 1.09e-06 h. Besides, the Activity in [2] was 449 nm. For the same compound, the result in data set [3] was Active. Also, in data set [4], the RFU was determined as 0.793 a.u.

Consider `CC(=O)Nc1ccccc1`, for which, in [3], the result was Active.

For the compound `NC(=O)c1cc(O)cc(O)c1`, the RFU stood at 0.759 a.u in data set [5], 0.773 a.u in data set [8] and 0.764 a.u in data set [9]. The results for the Activity in [6], in [7] and in [10] were 453 nm, 453 nm and 455 nm, respectively. Besides, the outcome in data set [3] was Active.

Take `N[C@@H](Cc1c[nH]c2ccccc12)C(=O)O`: the Activity in data set [11] was less than 24%.

Turning to “L-lactate dehydrogenase B chain (Sus scrofa), P00336”, the Km – broadly, the substrate concentration at which the rate is half of its maximum – worked out at 7 µM in the data set on CC(=O)Nc1cccc(O)c1 [12]; 98 µM in the data set with CC(=O)Nc1cccc(O)c1 [14]; 87 µM in the data set with NC(=O)c1cc(O)cc(O)c1 [15]; 163 µM with CC(=O)Nc1cccc(O)c1 [16]; 116 µM with NC(=O)c1cc(O)cc(O)c1 [17]; 133 µM with CC(=O)Nc1cccc(O)c1 [20]. The Km in the data set on NC(=O)c1cc(O)cc(O)c1 [21] amounted to 111 µM; with CC(=O)Nc1cccc(O)c1 [28], 155 µM; in the data set on NC(=O)c1cc(O)cc(O)c1 [29], 102 µM; with CC(=O)Nc1cccc(O)c1 [30], 7 µM; in the data set with CC(=O)Nc1cccc(O)c1 [33], 98 µM; with NC(=O)c1cc(O)cc(O)c1 [34], 90 µM. The kcat (in general, the maximal rate divided by the concentration of active sites) in the data set on CC(=O)Nc1cccc(O)c1 [13] amounted to 211 s⁻¹; in the data set on NC(=O)c1cc(O)cc(O)c1 [18], 229 s⁻¹; with CC(=O)Nc1cccc(O)c1 [19] it was 175 s⁻¹; with NC(=O)c1cc(O)cc(O)c1 [22], 216 s⁻¹; with NC(=O)c1cc(O)cc(O)c1 [23], 242 s⁻¹; with NC(=O)c1cc(O)cc(O)c1 [24] it was 176 s⁻¹. For the same compound, the turnover number (kcat) in the data set on CC(=O)Nc1cccc(O)c1 [25] was determined as 190 s⁻¹; in the data set with NC(=O)c1cc(O)cc(O)c1 [26], 281 s⁻¹; in the data set on CC(=O)Nc1cccc(O)c1 [27], 191 s⁻¹; with CC(=O)Nc1cccc(O)c1 [31] it was 190 s⁻¹; in the data set on CC(=O)Nc1cccc(O)c1 [32], 132 s⁻¹; with CC(=O)Nc1cccc(O)c1 [35], 211 s⁻¹.
